One data set deals with Mus musculus. Nature of the data set: Dose normalized AUC (0 to infinity) in CD-1 mouse at 5 mg/kg, po administered as single dose. Format: ADME, organism-based. Particulars: in vivo.
Data set [1] can be described thus: Initial concentration in CD-1 mouse at 1 mg/kg, iv or 5 mg/kg, po administered as single dose. Format: ADME, organism-based. The following applies: in vivo. A digest of the protocol:
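Female CD-1 mice, single dose. Oral formulation: 70% PEG300/30% (5% dextrose in water) at 0.5 mg/mL. Intravenous formulation: 5% DMSO/10% cremophor/85% water at 0.25 mg/mL. Parameters from non-compartmental analysis.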

Each structure is given as a SMILES string.

`CCCNC(=O)N1[C@H](C#N)[C@H](c2ccc(-c3ccc(C(F)(F)F)c(C(F)(F)F)c3)cc2)[C@H]1CO` displayed an AUC/dose in the data set with Mus musculus greater than 54.3 µM·h. This compound had a C0 in data set [1] of 4.9 µM.
